This passage reports Activity and IC50 results from ChEMBL document CHEMBL4041479, “Piperlongumine (piplartine) and analogues: Antiproliferative microtubule-destabilising agents” (Eur J Med Chem, 2017).

The test system of data set [1] is MCF-10A. Briefly: Cytotoxicity in human MCF10A cells at 5 uM at 48 hrs by alamarBlue assay. Format: cell-based. On the technique in general: Resazurin is reduced to fluorescent resorufin, in cell work by metabolically active cells.
Data set [2] relates to MCF-10A. Briefly: Cytotoxicity in human MCF10A cells at 1 uM after 24 to 48 hrs by alamarBlue assay. Format: cell-based.
Data set [3] relates to MCF7. Briefly: Antiproliferative activity in human MCF7 cells assessed as cell viability after 48 hrs by alamarBlue assay. In kind it is functional, cell-based. The conditions noted are these: MCF7, 48 h. In outline:
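Cells were seeded at 2.5×10^4 cells/mL and treated after 24 h with vehicle (0.1% v/v ethanol) or a dose range (0.1–20 μM) for 48 h at 37 °C in 5% CO2. Media-only blanks were subtracted, and viability is given as % of vehicle. Sextuplicate wells, three independent experiments.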

Data set [4] relates to MCF-10A. Nature of the data set: Cytotoxicity in human MCF10A cells at 5 uM at 24 hrs by alamarBlue assay. In kind it is cell-based.
In data set [5] the test system is MCF7. Briefly: Induction of reactive oxygen species generation in human MCF7 cells assessed as decrease in cell viability at 5 to 20 uM in presence of N-acetyl cysteine after 48 hrs by alamarBlue assay. In kind it is functional, cell-based. In outline: (§1)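 MCF-7 cells were seeded at 2.5×10^4 cells/mL and left to adhere. They were pre-treated 1 h with N-acetyl cysteine (1 mM) or Trolox (100 μM), then exposed to test agents for 48 h. Viability was measured by alamarBlue fluorescence as % of ethanol vehicle control. Mean of three independent experiments.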

Data set [6] deals with MCF7. Briefly: Induction of reactive oxygen species generation in human MCF7 cells assessed as decrease in cell viability at 5 to 20 uM in presence of trolox after 48 hrs by alamarBlue assay. In kind it is functional, cell-based. In outline: as §1
The species entered for data set [7] is Homo sapiens. Briefly: Induction of tubulin depolymerization in human Jurkat cells at 1 uM after 4 hrs by Western blot method. Format: cell-based. The gist of the method:
(§2)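 MCF-7 (1×10^6/well) or Jurkat cells were treated for 4 h with 1–20 μM or 0.1% ethanol. Cells were lysed in microtubule-preserving buffer (0.1 M PIPES pH 6.9, 2 M glycerol, 5 mM MgCl2, 2 mM EGTA, 0.5% Triton X-100, 4 μM paclitaxel) and centrifuged at 20,000g for 45 min. Soluble (supernatant) and polymer (pellet) fractions, 30 μg protein each, were immunoblotted for α-tubulin with a GAPDH loading control. Three experiments.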
For orientation: Immunoblotting shows a protein as a band on a membrane.

For data set [8], the species on record is Homo sapiens. Briefly: Induction of tubulin depolymerization in human MCF7 cells at 1 uM after 4 hrs by Western blot method. In kind it is cell-based. The gist of the method: as §2
Data set [9] has as its system MCF7. Briefly: Induction of reactive oxygen species generation in human MCF7 cells assessed as decrease in cell viability at 10 uM in presence of N-acetyl cysteine after 48 hrs by alamarBlue assay. Format: functional, cell-based. In outline: as §1

Active and inactive are the calls of the source. The calls are words filed in the database; no cut-off is given here.

What is called IC50 is the concentration that gives 50% inhibition. As for `COc1cccc(/C=C/C(=O)N2CCC=CC2=O)c1`, the Activity in data set [1] is recorded as over 80%; in [2] it was “Non-Toxic”; in [4] it was over 90%. Moreover, the IC50 in data set [3] is 7.5 µM.
For the molecule `COc1cc(OC)c(OC)cc1/C=C/C(=O)N1CCC=CC1=O`, the Activity in data set [1] is listed as over 80%; in data set [2] it was “Non-Toxic”; in [4], over 90%. Also, the outcome in data set [5] and in [6] was inactive. For the same molecule, the IC50 in data set [3] came out at 3.4 µM.
For the molecule `CC(=O)O[C@H]1C(=O)[C@@]2(C)[C@H]([C@H](OC(=O)c3ccccc3)[C@]3(O)C[C@H](OC(=O)[C@H](O)[C@@H](NC(=O)c4ccccc4)c4ccccc4)C(C)=C1C3(C)C)[C@]1(OC(C)=O)CO[C@@H]1C[C@@H]2O`, the result in data set [7] and in data set [8] was inactive.
Turning to `COC(=O)Nc1nc2cc(C(=O)c3cccs3)ccc2[nH]1`, the result in data set [7] and in data set [8] was Active.
Turning to `COc1cc(/C=C/C(=O)c2ccccc2)cc(OC)c1OC`, the result in data set [9] was inactive.
